Reference: ChEMBL document CHEMBL2401654, “Synthesis, characterization, and biological assessment of the four stereoisomers of the H(3) receptor antagonist 5-fluoro-2-methyl-N-[2-methyl-4-(2-methyl[1,3']bipyrrolidinyl-1'-yl)phenyl]benzamide” (Bioorg Med Chem Lett, 2013)

Key:
[1] = Cmax in C57BL/6 mouse brain at 10 mg/kg, po; type: ADME, organism-based; design: dose 10 mg/kg, route oral
Summary of the method: (§1)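 Male C57BL/6 mice were dosed orally at 10 mg/kg, formulated at 1 mg/mL in 5% DMSO/0.5% MC/0.2% tween 80. Plasma and brain were sampled for PK parameters. Brain to plasma ratio was based on AUC0-24.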

[2] = Drug metabolism in rat liver microsomes at 5 uM after 20 mins; type: ADME, Microsome; settings: read-out: Drug metabolism
Summary of the method: (§2)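 Substrate at 5 µM incubated at 37 °C for 20 min with in-house liver microsome preparations (human, mouse or rat). Reported as the percentage of parent compound metabolized.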

Salmonella typhimurium = experiment: Mutagenic activity in Salmonella typhimurium by Ames test; type: toxicity, organism-based; settings: salmonella enterica subsp. enterica serovar typhimurium
[3] = AUC (0 to infinity) in C57BL/6 mouse brain at 10 mg/kg, po; type: ADME, organism-based; design: time infinity, dose 10 mg/kg, route oral; summary of the method: as §1
[4] = Cmax in C57BL/6 mouse plasma at 10 mg/kg, po; type: ADME, organism-based; design: dose 10 mg/kg, route oral; summary of the method: as §1
[5] = AUC (0 to infinity) in C57BL/6 mouse plasma at 10 mg/kg, po; type: ADME, organism-based; design: time infinity, dose 10 mg/kg, route oral; summary of the method: as §1
[6] = Clearance in C57BL/6 mouse at 2 mg/kg, iv; type: ADME, organism-based; design: dose 2 mg/kg, route intravenous; settings: in vivo
Summary of the method: (§3)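 Male C57BL/6 mice received a single intravenous dose of 2 mg/kg, formulated at 1 mg/mL in 50% 1-methyl-2-pyrrolidinone in saline. Plasma and brain concentrations were followed to derive PK parameters. Brain to plasma ratio was calculated from AUC.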

[7] = Drug metabolism in human liver microsomes at 5 uM after 20 mins; type: ADME, Microsome; settings: read-out: Drug metabolism; summary of the method: as §2
Histamine H3 receptor = Histamine H3 receptor (Homo sapiens, UniProt Q9Y5N1); experiment: Displacement of [3H]N-alpha-methylhistamine from recombinant human histamine H3 receptor transfected in CHO cell membranes after 1 hr by scintillation counting analysis
Summary of the method: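 Radioligand displacement of [3H]N-α-methylhistamine using membranes from CHO cells stably transfected with recombinant human or rat H3 receptor. Ki is presented as a range of multiple experiments (n ≥ 3).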

[8] = Partition coefficient, log P of the compound; type: physicochemical; settings: octanol/water
[9] = Tmax in C57BL/6 mouse plasma at 10 mg/kg, po; type: ADME, organism-based; design: dose 10 mg/kg, route oral; summary of the method: as §1
Cytochrome P450 2B6 = biological target: T1, Cytochrome P450 2B6 (Homo sapiens, UniProt P20813); experiment: Inhibition of CYP2B6 (unknown origin); type: ADME
T1 sequence (P20813 whole entry): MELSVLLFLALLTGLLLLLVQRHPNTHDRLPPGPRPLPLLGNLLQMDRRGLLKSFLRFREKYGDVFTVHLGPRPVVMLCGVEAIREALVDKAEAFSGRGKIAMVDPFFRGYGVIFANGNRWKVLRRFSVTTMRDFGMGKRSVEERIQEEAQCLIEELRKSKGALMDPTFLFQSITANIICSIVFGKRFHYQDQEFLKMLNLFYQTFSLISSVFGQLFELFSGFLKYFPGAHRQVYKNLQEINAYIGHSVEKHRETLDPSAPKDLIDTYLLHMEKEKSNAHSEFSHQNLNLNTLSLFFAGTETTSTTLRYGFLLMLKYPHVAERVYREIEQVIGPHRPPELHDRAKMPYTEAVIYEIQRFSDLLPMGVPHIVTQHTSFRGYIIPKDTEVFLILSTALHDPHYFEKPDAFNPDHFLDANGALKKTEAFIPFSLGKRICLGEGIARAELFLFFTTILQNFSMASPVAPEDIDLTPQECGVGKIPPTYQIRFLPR

[10] = Ratio of AUC (0 to 24 hrs) in C57BL/6 mouse brain to AUC (0 to 24 hrs) in C57BL/6 mouse plasma at 10 mg/kg, po; type: ADME, organism-based; design: dose 10 mg/kg, route oral; settings: read-out: Ratio AUC
Summary of the method: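 Male C57BL/6 mice were given a single oral dose of 10 mg/kg, formulated at 1 mg/mL in 5% DMSO/0.5% MC/0.2% tween 80. Compound levels were measured in plasma and brain over time. The brain-to-plasma ratio was calculated from AUC0-24 values.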

Cytochrome P450 2C9 = Cytochrome P450 2C9 (Homo sapiens, UniProt P11712); experiment: Inhibition of CYP2C9 (unknown origin); type: ADME
[11] = Drug metabolism in mouse liver microsomes at 5 uM after 20 mins; type: ADME, Microsome; settings: read-out: Drug metabolism; summary of the method: as §2
[12] = Cmax in C57BL/6 mouse plasma at 2 mg/kg, iv; type: ADME, organism-based; design: dose 2 mg/kg, route intravenous; summary of the method: as §3
[13] = Half life in C57BL/6 mouse brain at 2 mg/kg, iv; type: ADME, organism-based; design: dose 2 mg/kg, route intravenous; summary of the method: as §3
Cytochrome P450 2D6 = Cytochrome P450 2D6 (Homo sapiens, UniProt P10635); experiment: Inhibition of CYP2D6 (unknown origin); type: ADME
Mus musculus [14] = experiment: Toxicity in mouse assessed as appearance of abnormal clinical signs at 3 to 30 mg/kg, po after 1 week; type: organism-based; design: dose 3-30 mg/kg, route oral; settings: in vivo, 168 h
Summary of the method: (§4)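 Behavioral safety study in mice given single oral doses of 3, 10 and 30 mg/kg. Tremors, tail pinch response, body temperature, pupil size and body weight were scored at 2 and 6 h post dose. Clinical signs were observed over one week after dosing.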

Mus musculus [15] = experiment: Toxicity in mouse assessed as increase in tail pinch at => 10 mg/kg, po; type: organism-based; design: dose 10 mg/kg, route oral; settings: in vivo; summary of the method: as §4
Cytochrome P450 2C19 = Cytochrome P450 2C19 (Homo sapiens, UniProt P33261); experiment: Inhibition of CYP2C19 (unknown origin); type: ADME
Histamine receptor H3 = Histamine receptor H3 (Macaca mulatta, UniProt Q865E1); experiment: Displacement of [3H]N-alpha-methylhistamine from recombinant rhesus monkey histamine H3 receptor transfected in CHO cell membranes after 1 hr by scintillation counting analysis
[16] = Distribution coefficient, log D of the compound; type: physicochemical; settings: octanol/water
Mus musculus [17] = experiment: Toxicity in mouse assessed as effect on pupil size at 3 to 30 mg/kg, po; type: organism-based; design: dose 3-30 mg/kg, route oral; settings: in vivo; summary of the method: as §4

Chain of Histamine H3 receptor (Q9Y5N1 whole entry): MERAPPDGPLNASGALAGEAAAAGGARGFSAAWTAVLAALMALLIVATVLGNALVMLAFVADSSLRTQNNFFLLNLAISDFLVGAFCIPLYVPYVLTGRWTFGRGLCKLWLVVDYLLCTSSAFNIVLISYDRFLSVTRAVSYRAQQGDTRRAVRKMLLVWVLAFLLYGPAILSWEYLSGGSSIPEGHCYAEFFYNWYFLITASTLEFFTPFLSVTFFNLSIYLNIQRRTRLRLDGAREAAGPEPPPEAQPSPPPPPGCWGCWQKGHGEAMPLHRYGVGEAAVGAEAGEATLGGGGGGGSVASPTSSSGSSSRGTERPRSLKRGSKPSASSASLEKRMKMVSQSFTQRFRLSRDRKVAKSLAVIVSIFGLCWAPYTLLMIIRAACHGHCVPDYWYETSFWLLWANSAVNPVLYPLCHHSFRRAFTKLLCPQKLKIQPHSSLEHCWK
Chain of Cytochrome P450 2C9 (P11712 whole entry): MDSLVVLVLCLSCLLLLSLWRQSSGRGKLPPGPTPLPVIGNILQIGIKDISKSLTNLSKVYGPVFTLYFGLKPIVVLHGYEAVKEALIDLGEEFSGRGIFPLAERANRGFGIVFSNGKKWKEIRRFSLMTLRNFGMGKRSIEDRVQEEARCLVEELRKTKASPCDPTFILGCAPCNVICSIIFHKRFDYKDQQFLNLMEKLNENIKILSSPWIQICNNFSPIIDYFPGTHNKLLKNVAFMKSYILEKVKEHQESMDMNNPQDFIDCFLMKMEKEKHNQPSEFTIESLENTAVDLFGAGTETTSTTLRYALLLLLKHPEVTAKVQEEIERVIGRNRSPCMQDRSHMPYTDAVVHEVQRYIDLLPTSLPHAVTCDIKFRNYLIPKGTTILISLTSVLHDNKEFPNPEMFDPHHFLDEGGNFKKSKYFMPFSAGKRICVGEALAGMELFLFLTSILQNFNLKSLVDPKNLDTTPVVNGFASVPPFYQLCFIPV
Chain of Histamine receptor H3 (Q865E1 whole entry): as the sequence (Q9Y5N1 whole entry) above, with D148N, A240G, V282A, A289T, T290A, V300A, H442Q counted along it
Chain of Cytochrome P450 2D6 (P10635 whole entry): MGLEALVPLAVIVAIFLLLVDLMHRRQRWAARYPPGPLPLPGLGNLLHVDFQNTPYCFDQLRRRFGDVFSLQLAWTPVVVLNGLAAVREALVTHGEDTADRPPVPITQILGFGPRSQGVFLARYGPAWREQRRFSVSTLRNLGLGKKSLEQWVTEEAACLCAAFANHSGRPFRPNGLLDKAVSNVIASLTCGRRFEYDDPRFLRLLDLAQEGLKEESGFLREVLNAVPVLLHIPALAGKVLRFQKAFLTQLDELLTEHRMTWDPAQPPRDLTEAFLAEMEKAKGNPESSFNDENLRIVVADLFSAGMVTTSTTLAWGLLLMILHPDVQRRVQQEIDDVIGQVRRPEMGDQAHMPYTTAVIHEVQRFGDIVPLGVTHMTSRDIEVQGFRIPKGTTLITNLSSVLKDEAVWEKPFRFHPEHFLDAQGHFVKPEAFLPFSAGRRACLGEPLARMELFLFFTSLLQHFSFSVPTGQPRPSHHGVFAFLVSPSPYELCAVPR
Chain of Cytochrome P450 2C19 (P33261 whole entry): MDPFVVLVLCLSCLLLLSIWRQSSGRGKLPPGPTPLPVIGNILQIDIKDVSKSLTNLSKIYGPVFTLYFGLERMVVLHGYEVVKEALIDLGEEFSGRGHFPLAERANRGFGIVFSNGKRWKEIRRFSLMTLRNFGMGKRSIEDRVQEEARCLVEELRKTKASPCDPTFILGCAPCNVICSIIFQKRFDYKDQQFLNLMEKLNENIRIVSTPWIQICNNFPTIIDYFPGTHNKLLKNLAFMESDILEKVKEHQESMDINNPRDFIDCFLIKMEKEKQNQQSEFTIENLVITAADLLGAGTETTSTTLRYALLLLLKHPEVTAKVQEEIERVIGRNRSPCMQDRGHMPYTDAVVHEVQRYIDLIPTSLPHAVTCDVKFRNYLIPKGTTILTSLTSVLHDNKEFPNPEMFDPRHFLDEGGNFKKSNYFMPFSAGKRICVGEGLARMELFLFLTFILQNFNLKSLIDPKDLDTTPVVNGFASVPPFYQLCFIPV

Cc1cc(N2CC[C@H](N3CCC[C@@H]3C)C2)ccc1NC(=O)c1cc(F)ccc1C
Cmax [1]: 4290 ng/mL | metabolised at 20 min, 5 µM [2]: 20% | Activity (Salmonella typhimurium): Non-toxic | AUC(0-inf) [3]: 18000 ng·h/mL | Cmax [4]: 1310 ng/mL | AUC(0-inf) [5]: 4000 ng·h/mL | clearance [6]: 60 mL/min/kg | metabolised at 20 min, 5 µM [7]: 3% | Ki (Histamine H3 receptor): 0.0034 µM | logP [8]: 3.55 | Tmax [9]: 10.2 min | IC50 (Cytochrome P450 2B6): > 30 µM | Kp [10]: 4.6 | IC50 (Cytochrome P450 2C9): > 30 µM | metabolised at 20 min, 5 µM [11]: 19% | Cmax [12]: 2000 ng/mL | half-life [13]: 96 min | IC50 (Cytochrome P450 2D6): > 30 µM | Activity (Mus musculus [14]): Non-toxic | Activity (Mus musculus [15]): Toxic | IC50 (Cytochrome P450 2C19): > 30 µM | Ki (Histamine receptor H3): 0.0025 µM | logD [16]: 2.09 | Activity (Mus musculus [17]): Non-toxic
